Rows were chosen to be rich in hits. Some 1.8% of all compounds tested hit in one or more screens of this group.
B2AR ag: beta2AR agonists driving receptor internalization, primary screen, cell-based, FAP fluorogen, flow cytometry. Am2.2-beta2AR cells. response, % (test concentration not listed). AID 504454, 2011. 0.43% of 340,000 active;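 active means response above a set limit, near 3 SD of response in nonfluorescent compounds, cut at about 42% in these data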
EBI2 antag: EBI2 receptor antagonists, beta-arrestin recruitment, primary screen, cell-based, luminescence, 7a,25-OHC stimulation, uHTS | 7a,25-OHC stimulated | 0.81% of 360,000 active | inhibition, % at 5 µM | G-protein coupled receptor 183 (Homo sapiens), P32249; in the data active means inhibition above about 38%;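 further: enzyme fragment complementation signal reports receptor beta-arrestin coupling in cells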
CCR6 antagonist: CCR6 receptor antagonists, primary screen, cell-based, CHO-K1, luminescence, beta-arrestin, uHTS | C-C chemokine receptor type 6 (Homo sapiens), P51684 | CHO-K1 CCR6 PathHunter beta-arrestin, CCL20-stimulated | inhibition, % at 20 µM | 0.49% of 340,000 active;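 active means compounds whose inhibition of the agonist-driven luminescence signal at 20 µM reaches about 50%, limit read from the data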;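 further: cells stimulated with CCL20 at 14 nM final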
APJ antagonist: antagonists of human apelin receptor APJ, primary screen, CHO-K1 cells, beta-arrestin complementation, luminescence; P35414; inhibition, % at 20 µM; 0.32% of 330,000 active; AID 2521, 2010;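 active means inhibition above about 40% at 20 µM, limit read from the data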;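 further: cells challenged with 10 nM apelin-13 agonist together with compound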
Target sequence (P35414 whole entry, looked up): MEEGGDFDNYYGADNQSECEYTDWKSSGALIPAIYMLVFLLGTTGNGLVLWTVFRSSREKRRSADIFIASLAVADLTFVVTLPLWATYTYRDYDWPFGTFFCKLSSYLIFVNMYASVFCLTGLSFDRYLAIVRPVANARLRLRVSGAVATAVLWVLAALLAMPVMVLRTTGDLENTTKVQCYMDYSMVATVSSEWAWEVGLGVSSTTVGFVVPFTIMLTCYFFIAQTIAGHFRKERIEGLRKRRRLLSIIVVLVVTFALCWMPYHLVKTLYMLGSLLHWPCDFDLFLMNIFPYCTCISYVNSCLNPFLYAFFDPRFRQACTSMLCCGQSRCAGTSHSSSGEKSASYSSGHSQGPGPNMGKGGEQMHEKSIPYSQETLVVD
CXCR6 inh: CXCR6 receptor inhibitors, primary screen, cell-based, beta-arrestin, luminescence, CHO-K1 PathHunter, 1536-well; C-X-C chemokine receptor type 6 (Homo sapiens), O00574; inhibition, % at 20 µM; 0.36% of 360,000 active; AID 602244, 2012; in the data active means inhibition above about 34%, passing the limit was not always enough;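 further: antagonist mode with CXCL16 agonist at 10 nM final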
APJ agonist: agonists of human apelin receptor APJ, primary screen, CHO-K1 cells, PathHunter beta-arrestin, luminescence; 0% DMSO wells, 100% apelin; activation, % at 20 µM; 0.11% of 330,000 active; AID 2520, 2010;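 active means activation more than six SD over the plate average, tested at 20 µM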
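Material: CHO-K1 APJ beta-arrestin complementation cell line; Input: cell density 1000 per well; Incubation: compound stimulation 90 min at 25 °C, detection 60 min; Signal: luminescence from split beta-galactosidase complementation, Galacton Star/Emerald II substrate; Controls: DMSO-only wells as negative, 10 nM Apelin-13 as positive control.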
EBI2 conf: EBI2 antagonist hit retest, beta-arrestin, confirmation, cell-based, single concentration, luminescence, 7a,25-OHC stimulation. shares compounds with EBI2 antag. 7a,25-OHC antagonism. inhibition, % at 5 µM. 29% of 2,400 active. AID 651997, 2013;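 active means inhibition of at least 50%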
EBI2 agonist: EBI2 agonist activity of antagonist hits, confirmation, counter-screen for EBI2 antagonist project, cell-based, single concentration, agonist mode, luminescence. activation, % at 5 µM. shares compounds with EBI2 antag. EBI2-expressing cells, 60 min; 0% vehicle, 100% 7α,25-dihydroxycholesterol control. 2,400 tested, under 10 active;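 active means activation of at least 50%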
bGal counter: E. coli beta-galactosidase enzyme inhibition, confirmation, counter-screen for EBI2 antagonist project, biochemical, luminescence, single concentration. shares compounds with EBI2 antag. purified beta-galactosidase, luminescent Galacton Star, 15 min. inhibition, % at 5 µM. 1% of 2,400 active. AID 652176, 2013;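 active means replicate-average signal at least 3 plate SD below neutral wells, shown as high inhibition, flagging enzyme-inhibiting false positives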;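 further: higher means stronger loss of beta-gal luminescence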
Numbers stand for hits; i = inactive; nt = not tested or not shown.

SMILES	B2AR ag	EBI2 antag	CCR6 antagonist	APJ antagonist	CXCR6 inh	APJ agonist	EBI2 conf	EBI2 agonist	bGal counter
CCOC(=O)c1cnc2cc(Cl)c(OC)cc2c1NCC1CCCO1 (configuration not stated)	i	41	i	i	i	i	i	i	i
CC1=C(C(=O)N(C(C)C)C(C)C)CC(CC(=O)NC2CC2)C(=O)N1CCCN1CCCC1=O (configuration not stated)	nt	i	nt	nt	i	nt	nt	nt	nt
COc1ccc(Cc2nnc(Nc3ccccc3)s2)cc1Br	i	35	i	i	i	i	i	i	i
COc1cc(F)cc(C2=CC(=O)C[C@H](c3ccc(F)cc3)C2)c1	i	52	i	i	i	i	i	i	i
CCOc1cc(CNCCc2ccc(S(N)(=O)=O)cc2)cc(Cl)c1OCc1ccccc1	i	i	i	i	i	i	nt	nt	nt
CCOc1ccc(N(CC(=O)NCCOc2ccc(C)cc2)S(=O)(=O)c2ccccc2)cc1	i	90.5	i	i	i	i	65.0	i	i
O=C(Cn1nc(C(=O)O)c2ccccc2c1=O)c1c[nH]c2ccccc12	i	77	i	i	i	i	69	i	i
O=C(CN1CCN(S(=O)(=O)c2ccc(Br)cc2)CC1)N/N=C/c1ccncc1	i	54	i	i	i	i	i	i	i
COc1ccc(C(C)(NC(C)=O)c2nc(-c3cnc4ccccc4c3)cs2)cc1 (configuration not stated)	nt	i	nt	nt	i	nt	nt	nt	nt
O=C(NNc1ccc([N+](=O)[O-])cc1)c1ccco1	i	i	i	i	i	i	nt	nt	nt
O=C(c1cc(S(=O)(=O)N2CCOCC2)ccc1Cl)N1CCCCC1CO (configuration not stated)	i	i	i	i	i	i	nt	nt	nt
N#C/C(=C/c1ccc(-c2ccc(S(N)(=O)=O)cc2)o1)C(=O)Nc1ccccc1	i	i	i	i	i	i	nt	nt	nt
O=C(c1ccco1)N(Cc1cccc(Cl)c1)C1CCS(=O)(=O)C1 (configuration not stated)	i	i	i	i	i	i	nt	nt	nt
O=C(O)c1ccc(N2C(=O)/C(=C/C=C/c3ccccc3)SC2=S)cc1	i	i	i	i	i	i	nt	nt	nt
COc1ccc(S(=O)(=O)N2CCN(C(=O)NCc3ccc(C)cc3)CC2)cc1	i	77	i	i	i	i	60	i	i
COc1ccc(C(=O)COc2ccc3ccc(=O)oc3c2)cc1	i	i	i	i	i	i	nt	nt	nt
CCOC(=O)/C(C#N)=C/c1c(Oc2cc(C)cc(C)c2)nc2ccccn2c1=O	i	51	i	i	i	i	i	i	i
Cc1ccc(/C=C/C(=O)N2CCC(Cc3ccccc3)CC2)cc1	i	95.7	i	i	i	i	85.5	i	i
N#Cc1ccc(CN2CCN(C(=O)CN3C(=O)NC4(CCCC4)C3=O)CC2)cc1	i	i	i	i	i	i	nt	nt	nt
COc1ccccc1N1CCN(S(=O)(=O)CCNC(=O)COc2ccccc2)CC1	nt	68.5	nt	nt	i	nt	i	i	i
COc1ccc(NC(=O)c2ccc3c(c2)C(=O)N(CC2CCCO2)C3=O)cc1 (configuration not stated)	i	79.7	i	i	i	i	i	i	i
CCn1c(SCC(=O)NNC(=O)c2ccc(C)cc2)nnc1-c1ccco1	i	79.9	i	i	i	i	i	i	i
COc1ccc(NC(=O)N2CCC(C(=O)c3ccc(F)cc3)CC2)cc1	i	53.1	i	i	i	i	i	i	i
COc1ccc(NC(=O)c2ccc(OC(=S)N(C)c3ccc(OC)cc3)cc2)cc1	i	86	i	i	i	i	74	i	i
Cc1cnc(C(=O)OCC(=O)NC(C)c2ccccc2)cn1 (configuration not stated)	i	i	i	i	i	i	nt	nt	nt
SMILES	B2AR ag	EBI2 antag	CCR6 antagonist	APJ antagonist	CXCR6 inh	APJ agonist	EBI2 conf	EBI2 agonist	bGal counter
Cc1ccc(/C=C2\SC(N3CCCC3)=NC2=O)cc1	nt	nt	nt	i	nt	i	nt	nt	nt
COc1ccc(NC(=O)Cn2c([N+](=O)[O-])cnc2C)c(OC)c1	nt	i	nt	nt	i	nt	nt	nt	nt
COc1ccc(-n2c(-c3ccco3)nc3c(cnn3-c3ccc(C)cc3)c2=O)cc1	i	43	i	i	i	i	i	i	i
CSc1nc(/C=C2\C=Nc3ccccc32)c(O)n1C	i	i	i	i	i	i	nt	nt	nt
CCCCNC(=O)c1nc(-c2cccs2)oc1-c1ccc(Cl)cc1	nt	i	nt	nt	nt	nt	nt	nt	nt
O=C(CNC(=O)c1ccc(S(=O)(=O)N2CCCC2)cc1)N/N=C/c1ccc(Cl)cc1	i	60	i	i	i	i	i	i	i
COc1ccc(OCCN2CCC(C(=O)NC(c3ccccc3)c3ccc4ccccc4n3)CC2)cc1 (configuration not stated)	nt	49.4	nt	nt	i	nt	i	i	i
CCCCNC(=O)c1nc(C2CCN(S(=O)(=O)c3c(OC)cccc3OC)CC2)oc1-c1ccccc1	nt	i	nt	nt	nt	nt	nt	nt	nt
COc1ccc(CN2CCC2(C)C(=O)NCc2ccc3c(c2)OCO3)c2ccccc12 (configuration not stated)	nt	i	nt	nt	i	nt	nt	nt	nt
CCCc1nc(SCC(=O)NNC(=O)c2ccc(OC)cc2)c2ccccc2n1	i	77.3	i	i	i	i	i	i	i
O=C(NC(c1ccc(F)cc1)c1cnccn1)C1CCN(CCOc2ccc(Cl)cc2Cl)CC1 (configuration not stated)	nt	i	nt	nt	i	nt	nt	nt	nt
COc1ccc2cc(C(c3nnnn3C3CCCC3)N3CCCCCC3)c3nnnn3c2c1 (configuration not stated)	i	60.0	i	i	i	i	i	i	i
CN(c1ccccc1)S(=O)(=O)c1ccc(NC(=O)c2ccccc2)cc1	i	i	i	i	i	i	nt	nt	nt
O=C(/C=C/c1cccs1)N1CCN(c2ccc(F)cc2)CC1	i	55	i	i	i	i	i	i	i
CCn1c(SCC(=O)NNC(=O)c2ccc(OC)cc2)nnc1-c1ccco1	i	70.3	i	i	i	i	i	i	i
O=C(CSC1CN(C(c2ccccc2)c2ccccc2)C1)N/N=C/c1ccccc1	i	49	i	i	i	i	i	i	i
O=[N+]([O-])c1ccc(N2CCC(=NOCc3ccc(Cl)cc3)CC2)cc1	i	53	i	i	i	i	i	i	i
CC(=O)Nc1cncc(-c2cnn(CC(C)C)c2)n1	nt	i	nt	nt	i	nt	nt	nt	nt
